ChEMBL document CHEMBL1125428, “Development of 2,3-dihydro-6-(3-phenoxypropyl)-2-(2-phenylethyl)-5-benzofuranol (L-670,630) as a potent and orally active inhibitor of 5-lipoxygenase” (J Med Chem, 1992)
pIC50: −log10 of the molar value.

Key:
[1] = target: Arachidonate 5-lipoxygenase (Homo sapiens); experiment: Inhibitory activity of LTB4 production in human PMN
[2] = target: T1, Polyunsaturated fatty acid 5-lipoxygenase (Rattus norvegicus, UniProt P12527); experiment: The compound was tested for its inhibitory activity against arachidonic acid in rat 5-lipoxygenase
T1 sequence (P12527 whole entry): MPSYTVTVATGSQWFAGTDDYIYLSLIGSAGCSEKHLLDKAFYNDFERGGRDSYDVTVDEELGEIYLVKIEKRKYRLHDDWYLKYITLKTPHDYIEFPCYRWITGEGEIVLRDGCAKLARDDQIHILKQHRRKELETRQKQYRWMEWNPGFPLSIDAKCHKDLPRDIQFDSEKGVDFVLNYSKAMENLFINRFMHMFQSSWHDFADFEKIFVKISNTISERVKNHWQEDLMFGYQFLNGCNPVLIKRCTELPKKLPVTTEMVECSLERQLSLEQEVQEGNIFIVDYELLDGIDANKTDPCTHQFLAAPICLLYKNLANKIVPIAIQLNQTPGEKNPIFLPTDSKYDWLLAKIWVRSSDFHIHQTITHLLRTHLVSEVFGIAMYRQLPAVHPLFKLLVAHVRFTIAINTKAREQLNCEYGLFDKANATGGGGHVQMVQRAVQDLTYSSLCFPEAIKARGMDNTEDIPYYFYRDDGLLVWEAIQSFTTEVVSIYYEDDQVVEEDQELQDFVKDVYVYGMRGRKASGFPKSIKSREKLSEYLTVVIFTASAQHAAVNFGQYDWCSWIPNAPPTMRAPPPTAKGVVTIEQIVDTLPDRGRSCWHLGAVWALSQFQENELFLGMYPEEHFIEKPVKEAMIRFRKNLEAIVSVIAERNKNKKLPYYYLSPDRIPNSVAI
Procedure, shortened: (§1)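 10000g supernatant from rat PMN leukocytes incubated 10 min with [14C]arachidonic acid. 5-Lipoxygenase activity taken as percentage conversion to 5-HETE plus 5,12-diHETEs.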

Canis familiaris = organism: Canis familiaris; experiment: Effect on methemoglobin formation in canine venous blood containing heparin; type: functional, Canis lupus familiaris
Rattus norvegicus [3] = organism: Rattus norvegicus; experiment: Percentage inhibition against antigen induced dyspnea in hyperactive inbred rat at a dose of […]; type: functional
Rattus norvegicus [4] = experiment: Percentage inhibition against antigen induced dyspnea in hyperactive inbred rat at a dose of 0.05 mg/kg; type: functional
Procedure, shortened: (§2)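 Inbred hyperreactive rats, six per group, dosed po 2 h before aerosol ovalbumin challenge, with drug suspension or vehicle (0.4% Methocel/0.5% Tween 80, 10 mL/kg). Methysergide 3 mg/kg iv given 5 min before antigen. Dyspnea duration recorded by pneumotachograph. % inhibition of duration is relative to vehicle controls. Student's t test used; ED50 from linear regression.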

[5] = Measure of AUCpo/AUCiv x 100% of the parent compound before (free) and after (total) beta-glucuronidase treatment; total 27%; type: ADME, organism-based; conditions: in vivo, po; read-out: Bioavailabiility
[6] = Peak concentration of drug in rat plasma after oral dosing at 20 mg/kg. Concentration of parent compound was measured before (free) and after (total) beta-glucuronidase treatment; total 3.1 uM; type: ADME, organism-based; set-up: dose 20 mg/kg, route oral; conditions: read-out: Plasma level
[7] = target: T1, Polyunsaturated fatty acid 5-lipoxygenase; experiment: Tested for its inhibitory activity against arachidonic acid in rat 5-lipoxygenase.
Procedure, shortened: as §1

Rattus norvegicus [8] = experiment: Effective dose against antigen induced dyspnea in hyperactive inbred rat at a dose of 0.5 mg/kg; type: functional
Procedure, shortened: as §2

[9] = Peak concentration of drug in rat plasma after oral dosing at 20 mg/kg. Concentration of parent compound was measured before (free) and after (total) beta-glucuronidase treatment; total 3.8 uM; type: ADME, organism-based; set-up: dose 20 mg/kg, route oral; conditions: read-out: Plasma level
Rattus norvegicus [10] = experiment: Percentage inhibition against antigen induced dyspnea in hyperactive inbred rat at a dose of 0.5 mg/kg; type: functional; conditions: for inhibition in vivo at 0.5 mg/kg: Rattus norvegicus
Procedure, shortened: as §2

[11] = Measure of AUCpo/AUCiv x 100% of the parent compound before (free) and after (total) beta-glucuronidase treatment; total 76%; type: ADME, organism-based; conditions: in vivo, po; read-out: Bioavailabiility
Rattus norvegicus [12] = organism: Rattus norvegicus; experiment: Effective dose against antigen induced dyspnea in hyperactive inbred rat at a dose of […]; type: functional
Rattus norvegicus [13] = experiment: Peak concentration of drug in rat plasma after oral dosing at 20 mg/kg. Concentration of parent compound was measured before (free) and after (total) beta-glucuronidase treatment; total 0.7 uM; type: functional, organism-based; set-up: dose 20 mg/kg
[14] = Measure of AUCpo/AUCiv x 100% of the parent compound before (free) and after (total) beta-glucuronidase treatment; total 4%; type: ADME, organism-based; conditions: in vivo, po; read-out: Bioavailabiility
[15] = Peak concentration of drug in rat plasma after oral dosing at 20 mg/kg. Concentration of parent compound was measured before (free) and after (total) beta-glucuronidase treatment; total 3.4 uM; type: ADME, organism-based; set-up: dose 20 mg/kg, route oral; conditions: read-out: Plasma level
[16] = Measure of AUCpo/AUCiv x 100% of the parent compound before (free) and after (total) beta-glucuronidase treatment; total 72%; type: ADME, organism-based; conditions: in vivo, po; read-out: Bioavailabiility
[17] = Peak concentration of drug in rat plasma after oral dosing at 20 mg/kg. Concentration of parent compound was measured before (free) and after (total) beta-glucuronidase treatment; total 2.2 uM; type: ADME, organism-based; set-up: dose 20 mg/kg, route oral; conditions: read-out: Plasma level
[18] = Peak concentration of drug in rat plasma after oral dosing at 20 mg/kg. Concentration of parent compound was measured before (free) and after (total) beta-glucuronidase treatment; total 3.0 uM; type: ADME, organism-based; set-up: dose 20 mg/kg, route oral; conditions: read-out: Plasma level
[19] = Measure of AUCpo/AUCiv x 100% of the parent compound before (free) and after (total) beta-glucuronidase treatment; total 10%; type: ADME, organism-based; conditions: in vivo, po; read-out: Bioavailabiility

| pIC50 [1] | pIC50 [7] | Structure (SMILES) | Formation (Canis familiaris) | further results |
| --- | --- | --- | --- | --- |
| 7.74 | – | CCCc1cc2c(cc1O)C(C)C(Cc1ccc(OC)cc1)O2 (stereo not drawn) | 6% | pIC50 [2]: 7.46 |
| 7.39 | 7.29 | Oc1cc2c(cc1CCCOc1ccccc1)OC(CCc1ccc(Cl)cc1)C2 (stereo not drawn) | 2.8% | inhibition in vivo at […] (Rattus norvegicus [3]; dose 0.15 mg/kg): 66%; inhibition in vivo at 0.05 mg/kg (Rattus norvegicus [4]): 56%; bioavailability [5]: 6%; Cmax [6]: 300 nM; ED50 (Rattus norvegicus [8]): 0.07 mg/kg |
| 7.24 | – | Oc1cc2c(cc1CCCOc1ccccc1)OCC2 | – | – |
| 6.45 | 7.36 | O=C(O)c1ccc(OCCCc2cc3c(cc2O)CC(CCc2ccccc2)O3)cc1 (stereo not drawn) | 3% | – |
| 7.74 | 7.32 | Oc1cc2c(cc1Cc1ccccc1)OC(CCc1ccccc1)C2 (stereo not drawn) | 6% | inhibition in vivo at […] (Rattus norvegicus [3]; dose 0.15 mg/kg): 44%; Cmax [9]: 1600 nM; inhibition in vivo at 0.05 mg/kg (Rattus norvegicus [4]): 44%; inhibition in vivo at 0.5 mg/kg (Rattus norvegicus [10]): 53%; bioavailability [11]: 44%; ED50 at […] (Rattus norvegicus [12]): 0.3 mg/kg |
| 7.33 | 7.28 | C=CCc1cc2c(cc1O)C(C)(C)C(CCc1ccc(OC)cc1)O2 (stereo not drawn) | 2% | inhibition in vivo at […] (Rattus norvegicus [3]; dose 1.5 mg/kg): 50%; Plasma level (Rattus norvegicus [13]): 0 µM |
| 7.12 | 7.36 | CCCc1cc2c(cc1O)C(C)(C)C(CCSc1ccccn1)O2 (stereo not drawn) | – | – |
| 6.72 | – | CS(=O)(=O)c1ccc(Cc2cc3c(cc2O)CC(CCc2ccccc2)O3)cc1 (stereo not drawn) | – | – |
| 6.75 | – | CCCc1cc2c(cc1O)C(C)(C)C(CCc1ccc(S(C)(=O)=O)cc1)O2 (stereo not drawn) | – | – |
| 7.43 | 7.30 | COc1nc2c(SCCCc3cc4c(cc3O)CC(CCc3ccccc3)O4)cccc2cc1C(=O)O (stereo not drawn) | 1% | inhibition in vivo at […] (Rattus norvegicus [3]; dose 0.15 mg/kg): 72%; inhibition in vivo at 0.05 mg/kg (Rattus norvegicus [4]): 55%; inhibition in vivo at 0.5 mg/kg (Rattus norvegicus [10]): 69%; bioavailability [14]: 3%; ED50 at […] (Rattus norvegicus [12]): < 0.05 mg/kg; Cmax [15]: 1000 nM |
| 7.42 | 7.60 | C=CCc1c(O)ccc2c1CC(CCc1ccccc1)O2 (stereo not drawn) | 18% | – |
| 8.05 | 7.28 | CCCc1c(OCCCc2cc3c(cc2O)CC(CCc2ccccc2)O3)ccc(C(C)=O)c1O (stereo not drawn) | 3% | Inhibition (Rattus norvegicus [10]; 0.5 mg/kg): 50%; inhibition in vivo at 0.5 mg/kg (Rattus norvegicus [10]): 50% |
| 7.31 | 6.79 | C=CCc1cc2c(cc1O)C(C)(C)C(Cc1ccc(OC)cc1)O2 (stereo not drawn) | 1% | inhibition in vivo at […] (Rattus norvegicus [3]; dose 1.5 mg/kg): 68% |
| 7.28 | – | CCCc1c(O)c(CCCOc2ccccc2)cc2c1CC(CCc1ccccc1)O2 (stereo not drawn) | 2% | pIC50 [2]: 6.90 |
| 7.66 | 7.35 | Oc1cc2c(cc1CCCSc1nc3ccccc3s1)OC(CCc1ccccc1)C2 (stereo not drawn) | 1% | – |
| 6.56 | – | Oc1ccc2c(c1)CC(CCc1ccccc1)O2 (stereo not drawn) | 40% | – |
| 6.63 | – | CCCc1cc(Cl)c2c(c1O)C(C)C(Cc1ccc(OC)cc1)O2 (stereo not drawn) | – | – |
| 7.42 | 7.40 | CC1(C)c2cc(O)c(CCCOc3ccccc3)cc2OC1CCc1ccccc1 (stereo not drawn) | 6% | inhibition in vivo at […] (Rattus norvegicus [3]; dose 1.5 mg/kg): 48% |
| 6.33 | – | CC1(C)c2cc(O)c(CCCOc3ccccc3)cc2OC1CCc1ccc(Cl)cc1 (stereo not drawn) | – | – |
| 7.55 | 7.04 | CCCc1cc2c(cc1O)C(C)(C)C(CCc1ccc(SC)cc1)O2 (stereo not drawn) | – | – |
| 6.70 | – | Oc1cc2c(cc1CCCOc1ccc(C3N=NN=N3)cc1)OC(CCc1ccccc1)C2 (stereo not drawn) | – | – |
| 6.97 | 7.35 | CCCc1c(O)c(CCCOc2ccc(C3N=NN=N3)cc2)cc2c1CC(CCc1ccccc1)O2 (stereo not drawn) | 2% | inhibition in vivo at […] (Rattus norvegicus [3]; dose 0.15 mg/kg): 61%; inhibition in vivo at 0.05 mg/kg (Rattus norvegicus [4]): 52%; bioavailability [16]: 12%; inhibition in vivo at 0.5 mg/kg (Rattus norvegicus [10]): 64%; Cmax [17]: 1600 nM; ED50 at […] (Rattus norvegicus [12]): 0.03 mg/kg |
| 8.00 | 7.77 | C=CCc1cc2c(cc1O)CC(CCc1ccccc1)O2 (stereo not drawn) | 52% | inhibition in vivo at […] (Rattus norvegicus [3]; dose 1.5 mg/kg): 50%; inhibition in vivo at 0.5 mg/kg (Rattus norvegicus [10]): 65% |
| 7.85 | 8.10 | Oc1cc2c(cc1CCCSc1ccncc1)OC(CCc1ccccc1)C2 (stereo not drawn) | 6% | inhibition in vivo at […] (Rattus norvegicus [3]; dose 1.5 mg/kg): 51%; Cmax [18]: 1000 nM; bioavailability [19]: 11% |
| 6.97 | – | COc1ccc(CC2Oc3ccc(O)cc3C2C)cc1 (stereo not drawn) | 6% | – |
